These results are taken from ChEMBL document CHEMBL5357038, “Highly efficient, catalyst-free, one-pot sequential four-component synthesis of novel spiroindolinone-pyrazole scaffolds as anti-Alzheimer agents: in silico study and biological screening” (RSC Med Chem, 2024).

pIC50, pKi: −log10 of the molar value. Calls of active or inactive are those of the source. The rule behind the calls is not given here.

As usually defined, the inhibition is the change of the read-out against control, counted positive when it falls. In general, pIC50 refers to the negative decadic logarithm of the IC50, by convention in mol/L. The low end stands for a high IC50, the high end for a low IC50. For orientation: pKi means the Ki on a negative log10 scale, so that one unit is a factor of ten.

Assay [1] addresses T1, Acetylcholinesterase (Homo sapiens, UniProt P22303). Kind of assay: Mixed type inhibition of AChE (unknown origin) assessed as increase in Km at 2 to 12 uM by Lineweaver-burk plot analysis. To be noted: dose 2-12 µM. In a few lines:
(§1)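 AChE kinetics run with acetylthiocholine substrate at 0.1–1 mM, with no inhibitor and with several inhibitor concentrations. Lineweaver–Burk double-reciprocal plots (1/V vs 1/[S]) across the inhibitor concentrations assigned the inhibition type and gave Km. Ki was estimated from a secondary plot of the slopes against inhibitor concentration.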

For assay [2], the target named is T1, Acetylcholinesterase. As to the kind of experiment: Inhibition of AChE (unknown origin) by Ellman's method. On the technique in general: Ellman's reagent forms a yellow product with free thiols.
Assay [3] deals with T1, Acetylcholinesterase. As to the kind of experiment: Inhibition of AChE (unknown origin) at 50 uM by Ellman's method relative to control.
Assay [4] concerns the target T1, Acetylcholinesterase. Kind of assay: Mixed type inhibition of AChE (unknown origin) assessed as inhibition constant by Lineweaver-burk plot analysis. The essentials:
as §1

For assay [5], the target named is T2, Cholinesterase (Homo sapiens, UniProt P06276). As to the kind of experiment: Inhibition of BuChE (unknown origin) at 50 uM by Ellman's method relative to control.
T2 sequence (P06276 whole entry): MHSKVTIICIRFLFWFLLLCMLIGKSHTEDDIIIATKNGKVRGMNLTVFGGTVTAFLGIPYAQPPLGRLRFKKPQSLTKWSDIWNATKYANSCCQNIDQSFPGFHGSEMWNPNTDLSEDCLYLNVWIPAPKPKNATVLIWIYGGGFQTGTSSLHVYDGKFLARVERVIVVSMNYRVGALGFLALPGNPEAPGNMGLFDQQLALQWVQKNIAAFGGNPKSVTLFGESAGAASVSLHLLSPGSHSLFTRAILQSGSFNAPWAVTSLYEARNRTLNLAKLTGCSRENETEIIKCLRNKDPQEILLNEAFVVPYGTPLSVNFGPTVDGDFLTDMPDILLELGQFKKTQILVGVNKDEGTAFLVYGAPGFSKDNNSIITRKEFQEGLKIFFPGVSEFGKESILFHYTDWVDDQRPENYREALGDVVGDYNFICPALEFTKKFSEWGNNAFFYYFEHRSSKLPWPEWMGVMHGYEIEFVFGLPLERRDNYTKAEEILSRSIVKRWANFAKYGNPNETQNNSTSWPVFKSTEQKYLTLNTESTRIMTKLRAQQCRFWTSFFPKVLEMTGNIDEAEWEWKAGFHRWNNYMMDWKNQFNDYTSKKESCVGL
Assay [6] relates to SH-SY5Y. As to the kind of experiment: Cytotoxicity against human SH-SY5Y cells assessed as reduction in cell viability at 50 uM by MTT assay. Type of assay: functional. The essentials:
(§2)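 SH-SY5Y cells were grown in DMEM/F12 with 15% FBS, penicillin (100 units per ml) and streptomycin (100 μg ml−1) at 37 °C in humidified 5% CO2/95% air. After treatment, MTT was added at 0.5 mg ml−1 final for a further 2 h. Formazan was dissolved in DMSO and read at 540 nm. Untreated control cells were set as 100% viability.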
In general terms: Tetrazolium assays rely on reduction of a dye to a coloured formazan, in cell work by metabolically active cells.

In assay [7] the target is T1, Acetylcholinesterase. Kind of assay: Mixed type inhibition of AChE (unknown origin) assessed as change in Vmax by Lineweaver-burk plot analysis. The conditions noted are these: dose 2-12 µM. The essentials: as §1
For assay [8], the system named is SH-SY5Y. As to the kind of experiment: Cytotoxicity against human SH-SY5Y cells assessed as reduction in cell viability at 5 uM by MTT assay. Type of assay: functional, cell-based. In a few lines:
as §2

Assay [9] has as its target T2, Cholinesterase. As to the kind of experiment: Inhibition of BuChE (unknown origin) incubated for 15 mins by DTNB reagent based Ellman's method.
The target of assay [10] is T1, Acetylcholinesterase. As to the kind of experiment: Inhibition of AChE (unknown origin) using acetylthiocholine as substrate incubated for 15 mins by DTNB reagent based Ellman's method.
In assay [11] the target is T2, Cholinesterase. As to the kind of experiment: Inhibition of BuChE (unknown origin) by Ellman's method.
Assay [12] concerns the target T1, Acetylcholinesterase. Kind of assay: Inhibition of AChE (unknown origin) assessed as inhibition constant. In a few lines:
as §1

For assay [13], the target named is T1, Acetylcholinesterase. As to the kind of experiment: Inhibition of AChE (unknown origin).
Assay [14] in a line: Selectivity index, ratio of Ki for inhibition of AChE (unknown origin) to Ki for inhibition of BuChE (unknown origin).
Assay [15] addresses T2, Cholinesterase. Kind of assay: Inhibition of BuChE (unknown origin).
Assay [16] in a line: Cytotoxicity against human MC65 cells assessed as reduction in cell viability. Type of assay: functional.

T1 sequence (P22303 whole entry): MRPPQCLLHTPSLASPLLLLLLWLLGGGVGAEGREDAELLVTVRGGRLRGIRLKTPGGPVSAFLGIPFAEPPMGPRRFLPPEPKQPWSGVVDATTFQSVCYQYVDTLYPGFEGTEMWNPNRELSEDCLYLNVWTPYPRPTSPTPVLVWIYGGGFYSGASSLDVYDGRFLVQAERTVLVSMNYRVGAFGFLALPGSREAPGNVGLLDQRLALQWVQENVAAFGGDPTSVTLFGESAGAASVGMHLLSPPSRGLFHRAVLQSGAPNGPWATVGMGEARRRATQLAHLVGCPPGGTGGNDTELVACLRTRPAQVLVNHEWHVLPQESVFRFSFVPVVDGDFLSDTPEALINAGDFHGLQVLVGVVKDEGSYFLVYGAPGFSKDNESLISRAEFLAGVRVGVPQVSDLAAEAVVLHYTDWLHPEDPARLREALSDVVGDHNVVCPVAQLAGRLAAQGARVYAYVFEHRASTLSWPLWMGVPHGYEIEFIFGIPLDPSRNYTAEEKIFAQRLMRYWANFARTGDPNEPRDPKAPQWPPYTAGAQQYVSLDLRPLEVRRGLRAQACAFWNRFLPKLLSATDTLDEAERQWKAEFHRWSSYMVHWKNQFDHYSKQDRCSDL

On to `O=C1Nc2ccccc2C12NNC(Nc1cccc(Cl)c1)=C2[N+](=O)[O-]` (centres undefined), for which the inhibition result on Acetylcholinesterase [1] is “Active”. The pIC50 at Acetylcholinesterase [2] is 5.22. Besides, the inhibition at Acetylcholinesterase [3] was 75.5%; against Cholinesterase [5] it was 13.9%; on Acetylcholinesterase [7], “Dose-Dependent Effect”. Moreover, the pKi on Acetylcholinesterase [4] is 5.25. For the same molecule, in the assay on SH-SY5Y [6], the Activity was found to be 64.81%. For the same molecule, the result in the assay with SH-SY5Y [8] was inactive.

On Acetylcholinesterase [3], `COc1ccc(NC2=C([N+](=O)[O-])C3(NN2)C(=O)Nc2ccc(OC)cc23)cc1` (centres undefined) gave an inhibition of 29.7%. Further, on Cholinesterase [5], the inhibition result was “inactive”.

Regarding `CCOP(=O)(OCC)C(NCc1cccs1)c1cn(-c2ccccc2)nc1-c1ccc(Cl)cc1` (centres undefined), the results for the pIC50 against Cholinesterase [9] and at Acetylcholinesterase [10] were 5.20 and 7.77, respectively.

Take `Cc1ccccc1NC1=C([N+](=O)[O-])C2(NN1)C(=O)Nc1ccc(Cl)cc12` (centres undefined): the inhibition on Acetylcholinesterase [3] is 21.9%; against Cholinesterase [5], 73.8%. On Cholinesterase [11], this molecule showed a pIC50 of 5.04.

As to `O=C1Nc2ccccc2C12NNC(Nc1ccc(O)cc1)=C2[N+](=O)[O-]` (centres undefined), the inhibition at Acetylcholinesterase [3] was 41%; against Cholinesterase [5] it was 12.9%.

As to `NS(=O)(=O)c1cccc(NC(=S)N/N=C2\C(=O)N(Cc3ccccc3)c3ccc([N+](=O)[O-])cc32)c1`, on Acetylcholinesterase [12], the pKi is 6.66.

At Acetylcholinesterase [13], `Cc1cc(-c2cc3cc([N+](=O)[O-])ccc3oc2=O)n[nH]1` gave a pIC50 of 4.79.

At Acetylcholinesterase [2], `Cc1ccccc1NC1=C([N+](=O)[O-])C2(NN1)C(=O)Nc1c(C(F)(F)F)cccc12` (centres undefined) had a pIC50 of 4.77. In addition, the inhibition at Acetylcholinesterase [3] came out at 63.1%; against Cholinesterase [5] it was 37.5%.

Turning to `O=C1Nc2c(C(F)(F)F)cccc2C12NNC(Nc1cccc(Cl)c1)=C2[N+](=O)[O-]` (centres undefined), the inhibition is 20.6% against Acetylcholinesterase [3] and 18.8% on Cholinesterase [5].

As to `COc1ccc(NC2=C([N+](=O)[O-])C3(NN2)C(=O)Nc2ccccc23)cc1` (centres undefined), the inhibition at Acetylcholinesterase [3] stood at 47.8%; against Cholinesterase [5], 53.4%. Also, the pIC50 on Cholinesterase [11] is 4.46.

In the case of `COc1ccc(OC)c(NC2=C([N+](=O)[O-])C3(NN2)C(=O)Nc2ccc([N+](=O)[O-])cc23)c1` (centres undefined), the pIC50 against Acetylcholinesterase [2] was 4.37. Besides, the inhibition on Acetylcholinesterase [3] turned out to be 55.1%; against Cholinesterase [5], 25.1%.

For the molecule `O=C1Nc2ccc([N+](=O)[O-])cc2C12NNC(Nc1ccc(Cl)cc1)=C2[N+](=O)[O-]` (centres undefined), at Acetylcholinesterase [2], the negative logarithm of the IC50 (pIC50) was 4.43. Further, the inhibition amounted to 65.9% against Acetylcholinesterase [3] and 21.8% on Cholinesterase [5].

Turning to `Cc1ccccc1NC1=C([N+](=O)[O-])C2(NN1)C(=O)Nc1ccc([N+](=O)[O-])cc12` (centres undefined), the pIC50 on Acetylcholinesterase [2] is 4.81. Further, the inhibition at Acetylcholinesterase [3] is 71.6%; on Cholinesterase [5] it was 38.9%.

Regarding `O=C1Nc2c(C(F)(F)F)cccc2C12NNC(Nc1cccc3ccccc13)=C2[N+](=O)[O-]` (centres undefined), the inhibition at Acetylcholinesterase [3] came out at 39.1%. In addition, the inhibition result at Cholinesterase [5] was “inactive”.

As for `Cc1cc(Cl)cc2c1N(C)C(=O)/C2=N\NC(=S)Nc1cccc(S(N)(=O)=O)c1`, on Acetylcholinesterase [12], the negative-log Ki (pKi) was 6.28. Besides, the Ratio Ki in [14] came to 37.7.

At Acetylcholinesterase [2], `Cc1ccccc1NC1=C([N+](=O)[O-])C2(NN1)C(=O)Nc1ccc(Br)cc12` (centres undefined) gave a pIC50 of 4.38. Also, the figures for the inhibition at Acetylcholinesterase [3] and against Cholinesterase [5] were 51.8% and 34%, respectively.

On to `COc1ccc2c(c1)C1(NNC(Nc3ccc(C)c(C)c3)=C1[N+](=O)[O-])C(=O)N2` (centres undefined), for which the inhibition entry on Acetylcholinesterase [3] was “inactive”. Further, the pIC50 against Cholinesterase [11] is 4.33. This molecule had an inhibition against Cholinesterase [5] of 52.3%.

As for `O=C(Nc1cccc(-c2cc(-c3ccc(Cl)cc3)n[nH]2)c1)c1ccccc1`, the pIC50 was 5.93 on Cholinesterase [15] and 5.71 against Acetylcholinesterase [13]. For the same molecule, in [16], the Activity amounted to 90%.

For `O=C1Nc2ccccc2C12NNC(Nc1ccc(Cl)cc1)=C2[N+](=O)[O-]` (centres undefined), the inhibition against Acetylcholinesterase [3] was 13.9%; at Cholinesterase [5] it was 14.9%.

Turning to `Cc1ccccc1NC1=C([N+](=O)[O-])C2(NN1)C(=O)Nc1ccccc12` (centres undefined), the inhibition against Acetylcholinesterase [3] was found to be 35.4%; on Cholinesterase [5], 60.1%. The pIC50 against Cholinesterase [11] was 4.70.

For the molecule `Cc1ccc(NC2=C([N+](=O)[O-])C3(NN2)C(=O)Nc2ccccc23)cc1` (centres undefined), the inhibition at Acetylcholinesterase [3] came to 30.5%; on Cholinesterase [5] it was 56.5%. Moreover, the pIC50 against Cholinesterase [11] is 4.60.

`Cc1ccc(NC2=C([N+](=O)[O-])C3(NN2)C(=O)Nc2ccccc23)cc1C` (centres undefined): the inhibition was 29.4% at Acetylcholinesterase [3] and 31.1% against Cholinesterase [5].
